Legend:
[1] = biological target: T1, TAS2R5 (Homo sapiens, UniProt Q9NYW4); type: cell-based
T1 sequence (Q9NYW4 1-299): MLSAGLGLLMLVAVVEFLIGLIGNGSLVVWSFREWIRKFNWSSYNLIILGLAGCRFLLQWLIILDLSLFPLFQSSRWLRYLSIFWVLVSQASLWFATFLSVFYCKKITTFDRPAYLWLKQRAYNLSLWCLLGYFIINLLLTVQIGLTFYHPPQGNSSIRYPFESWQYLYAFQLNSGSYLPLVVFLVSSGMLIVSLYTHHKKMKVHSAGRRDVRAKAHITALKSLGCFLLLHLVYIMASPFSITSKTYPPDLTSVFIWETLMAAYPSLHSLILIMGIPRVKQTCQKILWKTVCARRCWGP

[2] = biological target: T1, TAS2R5; assay: FLOWER microtoroid optical resonator receptor-ligand affinity measurement; type: binding
Summary of the method: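 Microtoroid coated with DOPC vesicles (0.5 mg/mL, 1.5 h, 3–4 °C). HEK-293-expressed TAS2R5 was extracted with CellLyticM (1:3) and spun 12,500 rcf, 60 min, 4 °C. The supernatant, diluted 1:6 in DPBS pH 7.4, was incubated with the toroid for 1.5 h. Graded agonist concentrations were perfused with 5-min buffer rinses. Peak wavelength shift per concentration was fit to a Hill binding equation (Bmax, nonspecific, background terms) for KD.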

`c1cnc2c(c1)ccc1cccnc12` [T5-1, 1,10-phenanthroline] was tested, and the EC50 ([1]; EC50, D9 cells, Fluo-4, [Ca2+]i, mean ± SE of 7 to 10 experiments) was 23.1 ± 3.99 µM, the “EC50, fold lower than that of T5-14” value ([1]; [Ca2+]i in D9 cells) was 3 fold and the “potency class of the agonist” value ([1]; cellular assays) was “moderate-potency”. The “S.T. (log-transformed signal transduction coefficient)” value ([1]; log(EMax/EC50), EC50 in Molar) was 6.5 and the Kd [2] was 13 ± 3.5 µM.

From PMC11621838 (Proceedings of the National Academy of Sciences of the …, 2024)
